Target: Sodium-dependent dopamine transporter (Rattus norvegicus, UniProt P23977)
Test: Inhibition of [3H]3-beta-(p-fluorophenyl)tropane-2beta-carboxylic acid methyl ester binding to Dopamine transporter in rat striatal membranes.
Format: cell membranes, Membrane
In short: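 Male Sprague-Dawley rat (250-350 g) striata, frozen at -70 °C, homogenized in 10 mM phosphate buffer pH 7.4 with 0.32 M sucrose; 40000g pellet washed, resuspended at 1.0 mg/mL tissue. 0.5 nM [3H]-23 incubated 2 h on ice; filtration onto polyethylenimine-soaked GF/B filters, scintillation counting. IC50 from 10-12-point competition curves, 3-4 assays.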

Sodium-dependent dopamine transporter, sequence (P23977 whole entry): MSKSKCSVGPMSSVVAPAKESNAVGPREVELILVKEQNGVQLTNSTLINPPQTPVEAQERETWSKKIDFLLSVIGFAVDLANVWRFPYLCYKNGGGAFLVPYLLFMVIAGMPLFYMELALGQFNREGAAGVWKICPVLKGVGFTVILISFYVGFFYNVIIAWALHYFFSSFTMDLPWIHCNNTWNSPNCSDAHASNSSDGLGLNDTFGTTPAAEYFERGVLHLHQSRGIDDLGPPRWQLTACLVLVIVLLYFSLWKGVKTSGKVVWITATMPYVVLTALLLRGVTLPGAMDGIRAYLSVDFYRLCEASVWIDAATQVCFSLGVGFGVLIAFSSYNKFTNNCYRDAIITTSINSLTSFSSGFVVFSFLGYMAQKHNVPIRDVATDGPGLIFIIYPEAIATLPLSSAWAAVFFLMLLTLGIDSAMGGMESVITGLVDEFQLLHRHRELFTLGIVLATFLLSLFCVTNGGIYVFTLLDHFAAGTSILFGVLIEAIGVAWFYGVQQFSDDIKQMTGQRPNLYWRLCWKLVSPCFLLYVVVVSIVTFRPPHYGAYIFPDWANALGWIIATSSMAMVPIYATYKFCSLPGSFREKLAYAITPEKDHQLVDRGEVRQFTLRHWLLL

| Structure (SMILES) | IC50 |
| --- | --- |
| CN1[C@@H]2CC[C@H]1C[C@H](OC(=O)c1ccccc1)C2 | 5180 nM |
| CN1C2CC[C@@H]1C[C@H](OC(=O)c1ccccc1)C2C(=O)OCCc1ccccc1 (stereo partly drawn) | 248 nM |
| CN1C2CC[C@@H]1C[C@H](OC(=O)c1ccccc1)C2C(=O)OCCCc1ccccc1 (stereo partly drawn) | 139 nM |
| CCCOC(=O)C1C2CC[C@H](C[C@@H]1OC(=O)c1ccccc1)N2C (stereo partly drawn) | 191 nM |
| CN1C2CC[C@@H]1C[C@H](OC(=O)c1ccccc1)C2C(=O)OCc1ccccc1 (stereo partly drawn) | 257 nM |
| CCOC(=O)C1C2CC[C@H](C[C@@H]1OC(=O)c1ccccc1)N2C (stereo partly drawn) | 130 nM |
| CN1C2CC[C@@H]1C[C@H](OC(=O)c1ccccc1)C2CO (stereo partly drawn) | 561 nM |
| CN1C2CC[C@@H]1C[C@H](OC(=O)c1ccccc1)C2C(=O)Oc1ccccc1 (stereo partly drawn) | 112 nM |
| CN1C2CC[C@@H]1C[C@H](OC(=O)c1ccccc1)C2C(=O)OCCc1ccc(N)cc1 (stereo partly drawn) | 72 nM |
| CCOC(=O)CCC(=O)Nc1ccc(CCOC(=O)C2C3CC[C@H](C[C@@H]2OC(=O)c2ccccc2)N3C)cc1 (stereo partly drawn) | 86 nM |
| CN1C2CC[C@@H]1C[C@H](OC(=O)c1ccccc1)C2C(=O)OCCc1ccc([N+](=O)[O-])cc1 (stereo partly drawn) | 601 nM |
| CN1C2CC[C@@H]1C[C@H](OC(=O)c1ccccc1)C2C(=O)OCCc1ccc(Cl)cc1 (stereo partly drawn) | 271 nM |
| CC(=O)OCC1C2CC[C@H](C[C@@H]1OC(=O)c1ccccc1)N2C (stereo partly drawn) | 272 nM |
| CN1C2CC[C@@H]1C[C@H](OC(=O)c1ccccc1)C2C(=O)OCCc1ccc(N=C=S)cc1 (stereo partly drawn) | 196 nM |
| CN1C2CC[C@@H]1C[C@H](OC(=O)c1ccccc1)C2C(=O)OCCc1ccc(NC(=O)CBr)cc1 (stereo partly drawn) | 61 nM |
| CNC(=O)C1C2CC[C@H](C[C@@H]1OC(=O)c1ccccc1)N2C (stereo partly drawn) | 3180 nM |
| CN1C2CC[C@@H]1C[C@H](OC(=O)c1ccccc1)C2C(=O)OCCc1ccc(N=[N+]=[N-])cc1 (stereo partly drawn) | 227 nM |
| CN1C2CC[C@@H]1C[C@H](OC(=O)c1ccccc1)C2C(=O)OC/C=C/c1ccccc1 (stereo partly drawn) | 371 nM |

From ChEMBL document CHEMBL1126011 (J Med Chem, 1992)
